# Active and inactive are the calls of the source. No cut-off for these calls is given here.
# Experiments:
# Colletotrichum acutatum = experiment: Antimicrobial activity against Colletotrichum acutatum at 100 ug/disk measured every 24 hrs for 4 days by disk diffusion assay; format: functional, organism-based
# Summary of the method: (§1)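 Fungi grown on potato dextrose agar. Plates spread with 0.6 mL conidial suspension (ca. 1×10^6 conidia/mL H₂O) and dried 1 h. Sample applied in 10 μL MeOH to 7-mm paper disks, air-dried 1 h, placed on plates. Zones of inhibition read every 24 h for 4 days. Filipin 10 μg/disk positive control; MeOH 10 μL/disk negative control.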
# Escherichia coli = experiment: Antimicrobial activity against Escherichia coli at 100 ug/disk measured every 24 hrs for 4 days by disk diffusion assay; format: functional, organism-based
# Summary of the method: (§2)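 Bacteria grown on nutrient agar. Plates spread with 0.6 mL of a 24 h nutrient-broth culture and dried 1 h. Sample applied in 10 μL MeOH to 7-mm paper disks, air-dried 1 h, placed on plates. Zones of inhibition read every 24 h for 4 days. Tetracycline 10 μg/disk positive control; MeOH 10 μL/disk negative control.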
# Botrytis cinerea = experiment: Antimicrobial activity against Botrytis cinerea at 100 ug/disk measured every 24 hrs for 4 days by disk diffusion assay; format: functional, organism-based; summary of the method: as §1
# MCF7 [1] = experiment: Cytotoxicity against human MCF7 cells after 72 hrs by XTT assay; format: functional, cell-based; settings: MCF7, 72 h
# Summary of the method: (§3)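 Cell viability measured by XTT cell proliferation kit (XTT Cell Proliferation Kit II) on Caco-2, MCF-7 and HepG2/C3A lines; IC50 values derived.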
# Beauveria bassiana = experiment: Antimicrobial activity against Beauveria bassiana ARSF 8354 at 100 ug/disk measured every 24 hrs for 4 days by disk diffusion assay; format: functional; summary of the method: as §1
# Caco-2 [2] = experiment: Cytotoxicity against human Caco2 cells after 72 hrs by XTT assay; format: functional, cell-based; settings: Caco-2, 72 h; summary of the method: as §3
# Drosophila melanogaster = experiment: Insecticidal activity against Drosophila melanogaster at 100 ug; format: functional, organism-based
# [3] = Cytotoxicity against human HepG2/C3A cells after 72 hrs by XTT assay; format: functional, cell-based; summary of the method: as §3
# Aedes aegypti = experiment: Insecticidal activity against Aedes aegypti larvae at 100 ug/ml; format: functional, organism-based
# Bacillus cereus = experiment: Antimicrobial activity against Bacillus cereus at 100 ug/disk measured every 24 hrs for 4 days by disk diffusion assay; format: functional, organism-based; summary of the method: as §2
# Caco-2 [4] = experiment: Cytotoxicity against human Caco2 cells at 100 uM after 72 hrs by XTT assay; format: functional, cell-based
# MCF7 [5] = experiment: Cytotoxicity against human MCF7 cells at 100 uM after 72 hrs by XTT assay; format: functional, cell-based
Compound,inhibition zone (IZ) (Colletotrichum acutatum),inhibition zone (IZ) (Escherichia coli),inhibition zone (IZ) (Botrytis cinerea),IC50 (MCF7 [1]) [µM],inhibition zone (IZ) (Beauveria bassiana),IC50 (Caco-2 [2]) [µM],Activity (Drosophila melanogaster),IC50 [3] [µM],Activity (Aedes aegypti),inhibition zone (IZ) (Bacillus cereus),Activity (Caco-2 [4]),Activity (MCF7 [5])
CC[C@H](C)C[C@H](C)[C@H]1OC(=O)[C@H](Cc2ccccc2)NC(=O)/C(C)=C/[C@H](C)[C@@H](O)/C(C)=C/[C@H](C)[C@H](OC(C)=O)/C(C)=C/[C@@H]1C [METACRIDAMIDE A],inactive,inactive,inactive,11,inactive,6.2,inactive,10.8,inactive,inactive,–,–
CC[C@H](C)C[C@H](C)[C@H]1OC(=O)[C@H](Cc2ccccc2)NC(=O)/C(C)=C/[C@H](C)[C@@H](O)/C(C)=C/[C@H](C)[C@H](O)/C(C)=C\[C@@H]1C [METACRIDAMIDE B],–,–,–,–,–,–,–,18.2,–,–,inactive,inactive

# Reference: ChEMBL document CHEMBL2010649, “Metacridamides A and B, macrocycles from conidia of the entomopathogenic fungus Metarhizium acridum” (J Nat Prod, 2012)
